Assay results taken from ChEMBL document CHEMBL2176900, “Design and synthesis of a novel series of bicyclic heterocycles as potent γ-secretase modulators” (J Med Chem, 2012).
pIC50: −log10 of the molar value. Values after ≈ are worked out from the molar mass of the structure shown.

Experiments:
Rattus norvegicus [1] = experiment: Antialzheimer activity in Sprague-Dawley rat assessed as amyloid beta 38 level in CSF at 10 mg/kg, po at 7 hrs by ELISA relative to control; type: functional
How it was run: (§1)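 Male Sprague-Dawley rats (180-220 g), fasted overnight, were given 10 mg/kg by gastric intubation as a 5 mg/mL suspension in 0.5% methocellulose. At 2, 4, 7 and 25 h, 50 μL CSF was taken from the cisterna magna under isoflurane, then brain was collected. Aβ37/38/40/42 were measured by MesoScale Discovery sandwich immunoassays. Results are mean % change versus T = 0 h, n = 5.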

Rattus norvegicus [2] = experiment: Antialzheimer activity in Sprague-Dawley rat assessed as amyloid beta 38 level in CSF at 10 mg/kg, po at 2 hrs by ELISA relative to control; type: functional; how it was run: as §1
Rattus norvegicus [3] = experiment: Antialzheimer activity in Sprague-Dawley rat assessed as amyloid beta 38 level in brain at 10 mg/kg, po at 2 hrs by ELISA relative to control; type: functional; how it was run: as §1
[4] = Plasma concentration in beagle dog at 20 mg/kg, po at 4 hrs; type: ADME, organism-based, Canis lupus familiaris; design: dose 20 mg/kg, route oral
Brain [5] = experiment: Drug uptake in CD1 mouse brain at 10 mg/kg, po at 24 hrs by LC-MS/MS analysis; type: ADME, organism-based; design: dose 10 mg/kg, route oral; settings: in vivo, BLD = below limit of detection
How it was run: (§2)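 Overnight-fasted male CD1 mice received one oral dose (10 or 30 mg/kg) in 20% Captisol. After sacrifice, the left brain hemisphere was stored at −18 °C. Compound level was quantified by a qualified LC-MS/MS method, alongside EDTA plasma spun at 1900g, 4 °C. n = 4 per time point.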

Mus musculus [6] = experiment: Inhibition of gamma-secretase in CD1 mouse assessed as total amyloid beta level in brain at 30 mg/kg, po at 24 hrs by ELISA relative to control; type: functional; design: scale not given: the % may be the effect or the level left
How it was run: (§3)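 Fasted male CD1 SPF mice were dosed orally at 10 or 30 mg/kg in 20% Captisol. Right hemisphere was homogenized in 0.4% DEA/50 mM NaCl and the high-speed supernatant neutralized. Aβtotal ELISA used N-terminal JRF/rAβ/2 capture, biotinylated 4G8 and streptavidin-peroxidase, then a fluorogenic substrate (ex 320/em 420 nm). Standards spanned 10000–0.3 pg/mL. Values are % change vs T = 0 h, n = 4.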

Mus musculus [7] = experiment: Inhibition of gamma-secretase in CD1 mouse assessed as total amyloid beta level in brain at 10 mg/kg, po at 8 hrs by ELISA relative to control; type: functional; design: scale not given: the % may be the effect or the level left; how it was run: as §3
Mus musculus [8] = experiment: Antialzheimer activity in CD1 mouse assessed as amyloid beta 42 level in brain at 30 mg/kg, po at 8 hrs by ELISA relative to control; type: functional
How it was run: (§4)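 Male CD1 SPF mice, fasted overnight, got a single oral dose of 10 or 30 mg/kg. At each time point the right brain hemisphere was homogenized in 0.4% DEA/50 mM NaCl with protease inhibitors and spun at 221300g for 50 min. The supernatant was neutralized with Tris-HCl pH 6.8. Aβ38 or Aβ42 was read by sandwich ELISA with a fluorogenic peroxidase substrate (ex 320/em 420 nm). Results are mean % change versus T = 0 h, n = 4.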

Mus musculus [9] = experiment: Antialzheimer activity in CD1 mouse assessed as amyloid beta 42 level in brain at 10 mg/kg, po at 8 hrs by ELISA relative to control; type: functional; how it was run: as §4
Mus musculus [10] = experiment: Antialzheimer activity in CD1 mouse assessed as amyloid beta 42 level in brain at 10 mg/kg, po at 4 hrs by ELISA relative to control; type: functional; how it was run: as §4
Mus musculus [11] = experiment: Antialzheimer activity in CD1 mouse assessed as amyloid beta 38 level in brain at 10 mg/kg, po at 8 hrs by ELISA relative to control; type: functional; how it was run: as §4
MDR1 = experiment: Apparent permeability from apical to basal side of pig LLCPK1 cells expressing MDR1; type: ADME, cell-based, Sus scrofa; settings: LLC-PK1
[12] = Thermodynamic solubility in fasted state simulated intestinal fluid; type: physicochemical; settings: read-out: Therm_solubility
How it was run: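 Thermodynamic solubility was measured in pH 4.0 and pH 7.4 buffers, 0.01 N HCl, and fasted-state and fed-state simulated intestinal fluids (FaSSIF, FeSSIF). Results are in […].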

[13] = Fraction unbound in dog plasma; type: ADME, cell-free, Canis lupus familiaris
[14] = Fraction unbound in rat plasma; type: ADME, cell-free
Salmonella typhimurium = experiment: Genotoxicity against Salmonella typhimurium by AMES 2 test; type: toxicity, organism-based; settings: salmonella enterica subsp. enterica serovar typhimurium
Cytochrome P450 2C19 = Cytochrome P450 2C19 (Homo sapiens, UniProt P33261); experiment: Inhibition of CYP2C19 in human liver microsomes using S-mephenytoin as substrate; type: ADME, Microsome
[15] = Lipophilicity, log P of the compound; type: physicochemical; settings: octanol/water
[16] = Plasma concentration in CD1 mouse at 30 mg/kg, po at 4 hrs by LC-MS/MS analysis; type: ADME, organism-based; design: dose 30 mg/kg, route oral
How it was run: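 Single oral dose to overnight-fasted male CD1 mice in 20% Captisol suspension. Plasma was taken at 4 h by decapitation into EDTA tubes and spun at 1900g for 10 min at 4 °C. Compound was measured by a qualified LC-MS/MS method. Values are geometric means of at least four runs.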

Brain [17] = experiment: Drug uptake in CD1 mouse brain at 10 mg/kg, po at 48 hrs by LC-MS/MS analysis; type: ADME, organism-based; design: dose 10 mg/kg, route oral; settings: in vivo, BLD = below limit of detection; how it was run: as §2
[18] = Drug uptake in Sprague-Dawley rat brain at 10 mg/kg, po at 7 hrs by LC-MS/MS analysis; type: ADME, organism-based; design: dose 10 mg/kg, route oral; settings: read-out: Drug uptake
How it was run: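 Overnight-fasted male Sprague–Dawley rats (180–220 g) were dosed 10 mg/kg by gastric intubation of a 5 mg/mL suspension in 0.5% methocellulose. Rats were anesthetized with isoflurane, CSF was taken from the cisterna magna, then they were decapitated. Brain compound levels were measured as in the mouse assay. n = 5.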

[19] = Plasma concentration in Sprague-Dawley rat at 10 mg/kg, po at 25 hrs by LC-MS/MS analysis; type: ADME, organism-based; design: dose 10 mg/kg, route oral
How it was run: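 Overnight-fasted male Sprague-Dawley rats (180–220 g) were given 10 mg/kg by gastric intubation of a 5 mg/mL suspension in 0.5% methocellulose. Blood was collected after decapitation at 2, 4, 7 and 25 h under isoflurane anaesthesia. Plasma compound was measured as in the mouse assay, n = 5.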

Rattus norvegicus [20] = experiment: Antialzheimer activity in Sprague-Dawley rat assessed as amyloid beta 42 level in brain at 10 mg/kg, po at 7 hrs by ELISA relative to control; type: functional; how it was run: as §1
Rattus norvegicus [21] = experiment: Antialzheimer activity in Sprague-Dawley rat assessed as amyloid beta 40 level in brain at 10 mg/kg, po at 7 hrs by ELISA relative to control; type: functional; how it was run: as §1
Canis familiaris [22] = experiment: Antialzheimer activity in beagle dog assessed as amyloid beta 40 level in cerebrospinal fluid at 20 mg/kg, po at 4 hrs by ELISA relative to control
Canis familiaris [23] = experiment: Antialzheimer activity in beagle dog assessed as amyloid beta 38 level in cerebrospinal fluid at 20 mg/kg, po at 8 hrs by ELISA relative to control
Canis familiaris [24] = experiment: Antialzheimer activity in beagle dog assessed as amyloid beta 42 level in cerebrospinal fluid at 20 mg/kg, po at 24 hrs by ELISA relative to control

Chain of Cytochrome P450 2C19 (P33261 whole entry): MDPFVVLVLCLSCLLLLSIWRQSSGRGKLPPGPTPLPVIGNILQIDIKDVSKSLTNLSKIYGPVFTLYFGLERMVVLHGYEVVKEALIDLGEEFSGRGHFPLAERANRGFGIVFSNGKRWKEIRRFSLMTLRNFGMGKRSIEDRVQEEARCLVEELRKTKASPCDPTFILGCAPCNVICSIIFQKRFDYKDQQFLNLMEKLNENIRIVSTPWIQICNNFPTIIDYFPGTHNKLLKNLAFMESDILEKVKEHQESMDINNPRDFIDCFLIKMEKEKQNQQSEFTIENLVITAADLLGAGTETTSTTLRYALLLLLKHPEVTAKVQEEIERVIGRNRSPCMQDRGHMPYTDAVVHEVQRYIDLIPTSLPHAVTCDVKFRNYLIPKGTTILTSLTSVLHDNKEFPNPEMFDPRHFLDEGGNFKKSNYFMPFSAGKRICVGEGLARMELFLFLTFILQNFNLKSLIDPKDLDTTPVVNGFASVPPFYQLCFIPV

## COc1nc(Nc2cccc3c2nc(-c2ccc(F)cc2)n3C)ccc1-n1cnc(C)c1
Rattus norvegicus [1]
  Activity: 153%
Rattus norvegicus [2]
  Activity: 162%
Rattus norvegicus [3]
  Activity: 149%
[4]
  concentration at 4 h: 4.1 µM
Brain [5]
  Drug uptake: BLD
Mus musculus [6]
  Activity: 104%
Mus musculus [7]
  Activity: 86%
Mus musculus [8]
  Activity: 29%
Mus musculus [9]
  Activity: 50%
Mus musculus [10]
  Activity: 49%
Mus musculus [11]
  Activity: 124%
MDR1
  Papp A→B: 8 ×10⁻⁶ cm/s
[12]
  solubility thermodynamic: 3 µg/mL (≈ 7 µM)
[13]
  fraction unbound: 0.0003
[14]
  fraction unbound: 0.0004
Salmonella typhimurium
  Activity: Non-toxic
Cytochrome P450 2C19
  pIC50: 5.46
[15]
  logP: 5.25
[16]
  concentration at 4 h: 19.5 µM
Brain [17]
  Drug uptake: BLD
[18]
  concentration at 7 h: 2 µM
[19]
  concentration at 25 h: 0.02 µM
Rattus norvegicus [20]
  Activity: 63%
Rattus norvegicus [21]
  Activity: 66%
Canis familiaris [22]
  Activity: 89%
Canis familiaris [23]
  Activity: 184%
Canis familiaris [24]
  Activity: 89%
